The IC50 is the point on the concentration scale where inhibition reaches its midpoint.

The values below come from ChEMBL document CHEMBL5038600, “Discovery of M-1121 as an Orally Active Covalent Inhibitor of Menin-MLL Interaction Capable of Achieving Complete and Long-Lasting Tumor Regression” (J Med Chem, 2021).

Activity calls are given as the source filed them. The calls are words filed in the database; no cut-off is given here.

Series [1] deals with MV4-11. The experiment in a line: Anti-proliferative activity against human MV4-11 cells harboring MLL/AF4 fusion protein assessed as cell growth inhibition measured after 4 days by Cell Titre Glo Luminescent Cell viability assay. Conditions: MV4-11, 96 h. In kind it is functional, cell-based.
Series [2] deals with MV4-11. The experiment in a line: Anti-tumor activity against luciferase-tagged human MV4-11 cells xenografted in NCG mouse assessed as induction of CD11b protein in human CD45+ cells at 150 mg/kg, po administered daily for 4 days measured after 48 hrs by qRT-PCR analysis. The following applies: time 4.0 day, in the assay text read “flow cytometry analysis” for “qRT-PCR analysis”. In kind it is functional, organism-based. In short, it runs like this: (§1)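 Female NCG mice, 5–6 weeks old, given 5×10^6 luciferase-tagged MV4;11 cells IV via tail vein. Randomized at log-phase disease (day 27). Dosed 150 mg/kg oral gavage daily for 4 days in MC/Tween 80 vehicle. Read-outs 48 h after the last dose, five mice per group, mean ± SEM: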
For orientation: A xenograft is tissue or cells of one species grown in another, often human tumour cells in immunodeficient mice.

Series [3] can be described thus: Protein binding in mouse plasma at 1 uM incubated for 5 hrs by liquid chromatography-tandem mass spectrometry. In kind it is ADME, cell-free. In short, it runs like this:
(§2)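 Equilibrium dialysis: plasma spiked at 1 μM against dialysis buffer, shaken 5 h at 37 °C, with warfarin and quinidine (1 μM) as controls. Samples matrix-matched, quenched with acetonitrile containing imipramine internal standard, and analysed by LC-MS/MS. Percent bound computed from peak area ratios.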

Another series concerns the target T1, Menin (Homo sapiens) (UniProt O00255).
T1 sequence (whole entry): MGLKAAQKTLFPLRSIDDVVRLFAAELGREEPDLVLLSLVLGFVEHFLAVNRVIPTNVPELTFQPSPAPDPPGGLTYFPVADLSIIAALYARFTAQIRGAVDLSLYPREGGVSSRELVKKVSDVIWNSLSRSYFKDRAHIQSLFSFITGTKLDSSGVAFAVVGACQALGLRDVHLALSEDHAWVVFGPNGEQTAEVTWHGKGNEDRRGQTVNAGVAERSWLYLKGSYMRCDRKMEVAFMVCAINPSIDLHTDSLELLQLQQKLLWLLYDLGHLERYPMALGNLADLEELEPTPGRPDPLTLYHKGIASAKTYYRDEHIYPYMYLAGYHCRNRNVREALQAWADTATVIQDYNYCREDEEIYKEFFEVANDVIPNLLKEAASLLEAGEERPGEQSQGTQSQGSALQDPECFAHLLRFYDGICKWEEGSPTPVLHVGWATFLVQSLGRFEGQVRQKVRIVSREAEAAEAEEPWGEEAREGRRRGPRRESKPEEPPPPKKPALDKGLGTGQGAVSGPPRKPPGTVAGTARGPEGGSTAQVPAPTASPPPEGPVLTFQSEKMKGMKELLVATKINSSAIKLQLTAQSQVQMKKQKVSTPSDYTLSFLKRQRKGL
The experiment in a line: Binding affinity to recombinant human menin protein assessed as covalent complex formation incubated for 1 hrs by LC/MS analysis. Further details: concentration or dose not given beside the values. In short, it runs like this: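 Menin (25 mg/mL in 25 mM Tris pH 8.0, 150 mM NaCl, 5 mM DTT) incubated with compound at a 1:1.2 protein:compound molar ratio for 1 h or overnight at 4 °C. Diluted to 1 mg/mL, then reverse-phase C4 LC with a 5–100% MeCN/0.2% formic acid gradient and Q-TOF mass spectrometry to detect the covalent adduct.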

A short description of series [4]: Protein binding in human plasma at 1 uM incubated for 5 hrs by liquid chromatography-tandem mass spectrometry. In kind it is ADME, cell-free. In short, it runs like this: as §2
Series [5] is described as follows: GSH reactivity in pH 7.4 assessed as conjugation half life at pH 7.4. In kind it is physicochemical.
Series [6] is described as follows: Protein binding in rat plasma at 1 uM incubated for 5 hrs by liquid chromatography-tandem mass spectrometry. In kind it is ADME, cell-free. The essentials: as §2
In series [7] the test system is MV4-11. The experiment in a line: Anti-tumor activity against luciferase-tagged human MV4-11 cells xenografted in NCG mouse assessed as decreased intensity of whole body bioluminescence signal at 150 mg/kg, po administered daily for 4 days measured after 48 hrs by bioluminescence analysis. Conditions: time 4.0 day. In kind it is functional, organism-based. In short, it runs like this: as §1

Another series relates to RS4-11. Nature of the series: Anti-proliferative activity against human RS4-11 cells harboring MLL/AF4 fusion protein assessed as cell growth inhibition measured after 4 days by Cell Titre Glo Luminescent Cell viability assay. In kind it is functional, cell-based. The following applies: RS4-11, 96 h. The essentials: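 Leukemia lines plated in triplicate in RPMI 1640 at 37 °C, 5% CO2. 9-point dose response from 10 μM top concentration with 1:3 serial dilutions, 0.1% DMSO final; DMSO vehicle control column. Cellular ATP read by CellTiter-Glo at day 0 and after 4 days. Averages from three independent experiments.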

For series [8], the system named is MV4-11. The experiment in a line: Suppression of MEIS1 gene expression in human MV4-11 cells at 30 nM measured after 24 hrs by qRT-PCR analysis. In kind it is functional, cell-based. Background: In qPCR the cycle at which signal appears reflects the starting amount.

With `C=CC(=O)N1C[C@@H]2C[C@H]1CN2S(=O)(=O)c1ccc(N2CC(CN3CCC([C@@](CN4CCC4)(c4cccc(F)c4)[C@H]4CCC[C@@H]4NC(=O)OC)CC3)(OC)C2)cc1`, the IC50 is 10.3 nM in the series on MV4-11 [1] and 1000 nM in the series on RS4-11. Further, the outcome with MV4-11 [2] and in the series with MV4-11 [7] was Active. The PPB in [3] was determined as 99.3%; in series [4], 90.7%; in [6] it was 87.5%. Moreover, the Activity on Menin (Homo sapiens) is 66%. Moreover, in series [5], the t1/2 turned out to be 1.48 h. In addition, in the series with MV4-11 [8], the inhibition entry was “Active”.
